Converted amounts (≈) assume the structure as drawn.
Experiments:
Assay type in all cases: functional
Staphylococcus aureus = assay: Antibacterial activity against Staphylococcus aureus ATCC 25923 after 3 to 4 days by serial plate dilution method; details: for MIC: Staphylococcus aureus, ATCC 25923
Escherichia coli = assay: Antibacterial activity against Escherichia coli ATCC 25922 after 3 to 4 days by serial plate dilution method; details: for MIC: Escherichia coli, ATCC 25922
Pseudomonas aeruginosa = assay: Antibacterial activity against Pseudomonas aeruginosa ATCC 27853 after 3 to 4 days by serial plate dilution method; details: for MIC: Pseudomonas aeruginosa, ATCC 27853
Klebsiella pneumoniae = assay: Antibacterial activity against recultured Klebsiella pneumoniae after 3 to 4 days by serial plate dilution method; details: for MIC: Klebsiella pneumoniae
[1] = tested on: Mycobacterium tuberculosis; assay: Antituberculosis activity against Mycobacterium tuberculosis H37Rv ATCC 27294 after 7 days using resazurin dye by broth microdilution assay; details: H37Rv ATCC 27294, 168 h
In short: (§1)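 M. tuberculosis H37Rv grown in Middlebrook 7H9 with 10% OADC and 0.5% glycerol, adjusted to McFarland 1.0. Compounds were dissolved in DMF as stocks and tested at final levels of 1.56, 3.12, 6.25, 12.5, 25 and 50 in 96-well REMA. Controls were DMF-only, growth, rifampicin and isoniazid. After 7 days at 37 °C, 0.01% resazurin was added for 24 h and the colour change read.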

[2] = tested on: Mycobacterium tuberculosis; assay: Antituberculosis activity against Mycobacterium tuberculosis at MIC concentration after 7 days using resazurin dye by broth microdilution assay; in short: as §1
[3] = tested on: Mycobacterium tuberculosis; assay: Antituberculosis activity against Mycobacterium tuberculosis; in short: as §1

Cn1cccc1/C=N/Nc1cc(C(F)(F)F)nc2c(C(F)(F)F)cccc12
diameter of the inhibition zone (DIZ) (Staphylococcus aureus): 22 mm | MIC (Staphylococcus aureus): 6.25 µg/mL (≈ 16.2 µM) | diameter of the inhibition zone (DIZ) (Escherichia coli): 20 mm | MIC (Escherichia coli): 6.25 µg/mL (≈ 16.2 µM) | diameter of the inhibition zone (DIZ) (Pseudomonas aeruginosa): 24 mm | MIC (Pseudomonas aeruginosa): 6.25 µg/mL (≈ 16.2 µM) | diameter of the inhibition zone (DIZ) (Klebsiella pneumoniae): 21 mm | MIC (Klebsiella pneumoniae): 6.25 µg/mL (≈ 16.2 µM) | MIC [1]: 12.5 µM (≈ 4.83 µg/mL) | inhibition (INH) [2]: <90%

FC(F)(F)c1cc(N/N=C/c2ccc3nonc3c2)c2cccc(C(F)(F)F)c2n1
diameter of the inhibition zone (DIZ) (Staphylococcus aureus): 18 mm | MIC (Staphylococcus aureus): 6.25 µg/mL (≈ 14.7 µM) | diameter of the inhibition zone (DIZ) (Escherichia coli): 22 mm | MIC (Escherichia coli): 6.25 µg/mL (≈ 14.7 µM) | diameter of the inhibition zone (DIZ) (Pseudomonas aeruginosa): 24 mm | MIC (Pseudomonas aeruginosa): 6.25 µg/mL (≈ 14.7 µM) | diameter of the inhibition zone (DIZ) (Klebsiella pneumoniae): 20 mm | MIC (Klebsiella pneumoniae): 6.25 µg/mL (≈ 14.7 µM) | MIC [1]: 12.5 µM (≈ 5.32 µg/mL) | inhibition (INH) [2]: <90%

Cn1nnc2cc(/C=N/Nc3cc(C(F)(F)F)nc4c(C(F)(F)F)cccc34)ccc21
diameter of the inhibition zone (DIZ) (Staphylococcus aureus): 22 mm | MIC (Staphylococcus aureus): 6.25 µg/mL (≈ 14.3 µM) | diameter of the inhibition zone (DIZ) (Escherichia coli): 20 mm | MIC (Escherichia coli): 6.25 µg/mL (≈ 14.3 µM) | diameter of the inhibition zone (DIZ) (Pseudomonas aeruginosa): 24 mm | MIC (Pseudomonas aeruginosa): 6.25 µg/mL (≈ 14.3 µM) | diameter of the inhibition zone (DIZ) (Klebsiella pneumoniae): 21 mm | MIC (Klebsiella pneumoniae): 6.25 µg/mL (≈ 14.3 µM) | MIC [1]: 12.5 µM (≈ 5.48 µg/mL) | inhibition (INH) [2]: <90%

Cc1cccc2c(/C=N/Nc3cc(C(F)(F)F)nc4c(C(F)(F)F)cccc34)c[nH]c12
diameter of the inhibition zone (DIZ) (Staphylococcus aureus): 24 mm | MIC (Staphylococcus aureus): 6.25 µg/mL (≈ 14.3 µM) | diameter of the inhibition zone (DIZ) (Escherichia coli): 27 mm | MIC (Escherichia coli): 6.25 µg/mL (≈ 14.3 µM) | diameter of the inhibition zone (DIZ) (Pseudomonas aeruginosa): 24 mm | MIC (Pseudomonas aeruginosa): 6.25 µg/mL (≈ 14.3 µM) | diameter of the inhibition zone (DIZ) (Klebsiella pneumoniae): 19 mm | MIC (Klebsiella pneumoniae): 6.25 µg/mL (≈ 14.3 µM) | MIC [1]: 6.25 µM (≈ 2.73 µg/mL) | inhibition (INH) [2]: 95%

Cc1nc[nH]c1/C=N/Nc1cc(C(F)(F)F)nc2c(C(F)(F)F)cccc12
diameter of the inhibition zone (DIZ) (Staphylococcus aureus): 24 mm | MIC (Staphylococcus aureus): 6.25 µg/mL (≈ 16.1 µM) | diameter of the inhibition zone (DIZ) (Escherichia coli): 26 mm | MIC (Escherichia coli): 6.25 µg/mL (≈ 16.1 µM) | diameter of the inhibition zone (DIZ) (Pseudomonas aeruginosa): 25 mm | MIC (Pseudomonas aeruginosa): 6.25 µg/mL (≈ 16.1 µM) | diameter of the inhibition zone (DIZ) (Klebsiella pneumoniae): 22 mm | MIC (Klebsiella pneumoniae): 6.25 µg/mL (≈ 16.1 µM) | MIC [1]: 3.12 µM (≈ 1.21 µg/mL) | inhibition (INH) [2]: 99%

O=C(NNc1cc(C(F)(F)F)nc2c(C(F)(F)F)cccc12)Nc1ccc(F)cc1
diameter of the inhibition zone (DIZ) (Staphylococcus aureus): 10 mm | MIC (Staphylococcus aureus): 12.5 µg/mL (≈ 28.9 µM) | diameter of the inhibition zone (DIZ) (Escherichia coli): 10 mm | MIC (Escherichia coli): 12.5 µg/mL (≈ 28.9 µM) | diameter of the inhibition zone (DIZ) (Pseudomonas aeruginosa): 14 mm | MIC (Pseudomonas aeruginosa): 12.5 µg/mL (≈ 28.9 µM) | diameter of the inhibition zone (DIZ) (Klebsiella pneumoniae): <10 mm | MIC (Klebsiella pneumoniae): 50 µg/mL (≈ 116 µM) | MIC [1]: 12.5 µM (≈ 5.4 µg/mL) | inhibition (INH) [2]: <90%

COc1ccccc1NC(=O)NNc1cc(C(F)(F)F)nc2c(C(F)(F)F)cccc12
diameter of the inhibition zone (DIZ) (Staphylococcus aureus): 21 mm | MIC (Staphylococcus aureus): 6.25 µg/mL (≈ 14.1 µM) | diameter of the inhibition zone (DIZ) (Escherichia coli): 24 mm | MIC (Escherichia coli): 6.25 µg/mL (≈ 14.1 µM) | diameter of the inhibition zone (DIZ) (Pseudomonas aeruginosa): 22 mm | MIC (Pseudomonas aeruginosa): 6.25 µg/mL (≈ 14.1 µM) | diameter of the inhibition zone (DIZ) (Klebsiella pneumoniae): 18 mm | MIC (Klebsiella pneumoniae): 6.25 µg/mL (≈ 14.1 µM) | MIC [1]: 12.5 µM (≈ 5.55 µg/mL) | inhibition (INH) [2]: <90%

Cc1cc(C)cc(NC(=O)NNc2cc(C(F)(F)F)nc3c(C(F)(F)F)cccc23)c1
diameter of the inhibition zone (DIZ) (Staphylococcus aureus): 23 mm | MIC (Staphylococcus aureus): 6.25 µg/mL (≈ 14.1 µM) | diameter of the inhibition zone (DIZ) (Escherichia coli): 20 mm | MIC (Escherichia coli): 6.25 µg/mL (≈ 14.1 µM) | diameter of the inhibition zone (DIZ) (Pseudomonas aeruginosa): 24 mm | MIC (Pseudomonas aeruginosa): 6.25 µg/mL (≈ 14.1 µM) | diameter of the inhibition zone (DIZ) (Klebsiella pneumoniae): 22 mm | MIC (Klebsiella pneumoniae): 6.25 µg/mL (≈ 14.1 µM) | MIC [1]: 6.25 µM (≈ 2.76 µg/mL) | inhibition (INH) [2]: 95%

OC(c1cc(C(F)(F)F)nc2c(C(F)(F)F)cccc12)C1CCCCN1 (stereo unspecified) [MEFLOQUINE]
MIC [3]: 25 µg/mL (≈ 66.1 µM)

— ChEMBL document CHEMBL1208682, “New quinoline derivatives: synthesis and investigation of antibacterial and antituberculosis properties” (2010)
